Reference: ChEMBL document CHEMBL1641558, “A novel series of potent and selective EP(4) receptor ligands: facile modulation of agonism and antagonism” (Bioorg Med Chem Lett, 2011)
pEC50, pIC50, pKi: −log10 of the molar value. The source made the active and inactive calls. The rule behind the calls is not given here.

What was measured:
[1] = species: Rattus norvegicus; assay: covalent protein labeling in rat assessed per mg of protein; assay type: ADME, organism-based; conditions: in vivo
[2] = Drug excretion in rat bile assessed as total radioactivity after 24 hrs; assay type: ADME; conditions: in vivo
[3] = tested on: Hepatocyte; assay: Oxidative metabolism in rat hepatocytes assessed as protein covalent binding per mg of protein after 2 hrs; assay type: ADME, cell-based
[4] = tested on: Hepatocyte; assay: Oxidative metabolism in human hepatocytes assessed as protein covalent binding per mg of protein after 2 hrs; assay type: ADME, cell-based
[5] = species: Homo sapiens; assay: Selectivity ratio of Ki for human prostanoid EP1 receptor to Ki for human prostanoid EP4
[6] = Bioavailability in rat at 20 mg/kg, po and 5 mg/kg, iv; assay type: ADME, organism-based; conditions: in vivo
Outline: (§1)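 Rat pharmacokinetics with potassium salts, given 20 mg/kg orally in 0.5% methocel and 5 mg/kg intravenously in 60% PEG 200. Half-life, oral bioavailability and clearance derived from these dosings.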

[7] = species: Homo sapiens; assay: Selectivity ratio of Ki for human prostanoid TP receptor to Ki for human prostanoid EP4
[8] = species: Homo sapiens; assay: Selectivity ratio of Ki for human prostanoid IP receptor to Ki for human prostanoid EP4
[9] = species: Homo sapiens; assay: Selectivity ratio of Ki for human prostanoid DP receptor to Ki for human prostanoid EP4
[10] = target: T1, Prostaglandin E2 receptor EP4 subtype (Homo sapiens, UniProt P35408); assay: Displacement of [3H]PGE2 from human prostanoid EP4 receptor expressed in HEK293-EBNA cells after 60 mins by scintillation counting; assay type: cell-based
[11] = Half life in rat at 20 mg/kg, po and 5 mg/kg, iv; assay type: ADME, organism-based; conditions: in vivo; outline: as §1
[12] = species: Homo sapiens; assay: Selectivity ratio of Ki for human prostanoid EP3 receptor to Ki for human prostanoid EP4
[13] = species: Homo sapiens; assay: Selectivity ratio of Ki for human prostanoid FP receptor to Ki for human prostanoid EP4
[14] = target: T1, Prostaglandin E2 receptor EP4 subtype; assay: Antagonist activity at human prostanoid EP4 receptor expressed in HEK293 cells assessed as inhibition of PGE2-induced cAMP accumulation by scintillation proximity assay; assay type: functional, cell-based
Outline: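 HEK293 cells expressing EP4 receptors. Antagonism is read as inhibition of PGE2-evoked rise in intracellular cAMP, reported as IC50. Agonism is read as cAMP elevation in the same cells without PGE2, reported as EC50.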

[15] = Clearance in rat at 20 mg/kg, po and 5 mg/kg, iv; assay type: ADME, organism-based; conditions: in vivo; outline: as §1
[16] = target: T1, Prostaglandin E2 receptor EP4 subtype; assay: Agonist activity at human prostanoid EP4 receptor expressed in HEK293 cells assessed as cAMP accumulation by scintillation proximity assay
[17] = species: Homo sapiens; assay: Selectivity ratio of Ki for human prostanoid EP2 receptor to Ki for human prostanoid EP4
[18] = Metabolic stability in rat hepatocytes assessed as parent compound remaining after 2 hrs; assay type: ADME, cell-based, Hepatocyte; conditions: read-out: Stability
Outline: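 Incubation with rat hepatocytes for 2 h. The mixture is analysed by LC/MS for percent parent remaining and metabolite identity.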

[19] = tested on: Rattus norvegicus; assay: Antiinflammatory activity in rat assessed as inhibition of complete Freund's adjuvant-induced paw swelling administered daily once 9 days after adjuvant challenge measured on day 18; assay type: functional, organism-based
Outline: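 Adjuvant arthritis in rats: complete Freund's adjuvant injected into the left hind paw on day 0. Dosing once daily for 9 days, starting on day 9. Secondary paw volume measured on day 18. Percent inhibition is calculated from the difference between each treated group (n = 7/group) and vehicle control; SEM reported.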

[20] = tested on: Rattus norvegicus; assay: Antiinflammatory activity in rat assessed as inhibition of complete Freund's adjuvant-induced paw swelling at 0.6 mg/kg administered daily once 9 days after adjuvant challenge measured on day 18
[21] = species: Rattus norvegicus; assay: Analgesic activity against carrageenan-induced mechanical hyperalgesia in rat assessed as paw withdrawal latency; assay type: functional, organism-based
Outline: (§2)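 Rats given carrageenan injection into the paw at t = 0 h, test article dosed at t = 2 h. At t = 3 h mechanical pressure is applied to the paw and paw withdrawal latency is recorded. Statistics by one-way ANOVA with Dunnett's test versus vehicle control.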

[22] = tested on: Rattus norvegicus; assay: Analgesic activity against carrageenan-induced mechanical hyperalgesia in rat assessed as paw withdrawal latency at 10 mg/kg; assay type: functional; outline: as §2

T1 sequence (P35408 whole entry): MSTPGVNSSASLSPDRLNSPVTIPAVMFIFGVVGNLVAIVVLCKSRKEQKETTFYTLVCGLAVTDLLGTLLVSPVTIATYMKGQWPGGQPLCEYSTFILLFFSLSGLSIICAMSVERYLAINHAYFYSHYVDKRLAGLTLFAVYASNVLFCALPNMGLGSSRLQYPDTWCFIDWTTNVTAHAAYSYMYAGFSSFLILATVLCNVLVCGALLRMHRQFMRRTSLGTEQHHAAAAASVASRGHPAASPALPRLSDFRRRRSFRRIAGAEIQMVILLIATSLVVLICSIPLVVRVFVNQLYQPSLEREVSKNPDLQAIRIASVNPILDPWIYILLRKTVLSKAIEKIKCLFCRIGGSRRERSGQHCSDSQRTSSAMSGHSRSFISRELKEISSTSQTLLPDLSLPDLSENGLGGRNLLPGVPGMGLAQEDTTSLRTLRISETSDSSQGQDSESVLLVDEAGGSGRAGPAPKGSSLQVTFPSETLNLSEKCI

Row | Ratio Ki [5] | bioavailability [6] | Ratio Ki [7] | Ratio Ki [8] | Ratio Ki [9] | pKi [10] | half-life [11] | Ratio Ki [12] | Ratio Ki [13] | pIC50 [14] | clearance [15] | pEC50 [16] | Ratio Ki [17] | Compound | further results
1 |  |  |  |  |  |  |  |  |  |  |  |  |  | [3H]c1cc2c(c(C(=O)N[C@@H](C)c3ccc(C(=O)O)cc3)c1)N(Cc1ccc(C(F)(F)F)cc1)CC2 | Activity [1]: 5 pmol; Activity [2]: 86%; Activity [3]: 56 pmolequiv/mg; Activity [4]: 28 pmolequiv/mg
2 | > 1000 | 65% | > 1000 | > 1000 | > 1000 | 9.36 | 4.4 h | > 1000 | > 1000 | < 5.00 | 26 mL/min/kg | 9.09 | 595 | C[C@H](NC(=O)c1cccc2c1N(Cc1cccc(Cl)c1)CC2)c1ccc(C(=O)O)cc1 | 
3 | > 1000 | 48% | > 1000 | > 1000 | > 1000 | 9.43 | 4.1 h | > 1000 | > 1000 | 8.68 | 11 mL/min/kg |  | > 1000 | C[C@H](NC(=O)c1cccc2c1N(Cc1ccc(C(F)(F)F)cc1)CC2)c1ccc(C(=O)O)cc1 | remaining at 2 h [18]: 36%; inhibition [19]: Dose-dependent effect; inhibition [20]: Active; Activity [21]: Dose-dependent effect; Activity [22]: 64%
4 | > 1000 |  | > 1000 | > 1000 | > 1000 | 9.40 |  | > 1000 | > 1000 | < 5.00 |  | 9.70 | > 1000 | C[C@H](NC(=O)c1cccc2c1N(Cc1cccc(C(F)(F)F)c1)CC2)c1ccc(C(=O)O)cc1 | 
